{"data": "Published values from different studies", "cell line": "WI-38", "effect on": "cell growth or viability", "note": "Protocols differ between the studies behind these lines."}
{"SMILES": "COc1cc(Nc2nc(C#N)cc3c(-c4ccccc4)n[nH]c23)cc(OC)c1OC", "assay": "MTS", "setting": "48 h", "endpoint": "IC50", "result": "> 10 µM"}
{"SMILES": "CN(C)CCCOc1cc(NC(=O)c2cc(Cl)cc(C(=O)Nc3cc(OCCCN(C)C)c4ccccc4n3)n2)nc2ccccc12", "assay": "ATP luminescence", "setting": "72 h", "endpoint": "IC50", "result": "3.6 µM"}
{"SMILES": "CS(=O)(=O)CCNCc1ccc(-c2ccc3ncnc(Nc4ccc(OCc5cccc(F)c5)c(Cl)c4)c3c2)o1", "assay": "MTT", "setting": "72 h", "endpoint": "EC50", "result": "32 µM"}
{"SMILES": "c1ccc(CNCc2cc3c(-c4ccccc4)n[nH]c3c(Nc3ccccc3)n2)cc1", "assay": "MTS", "setting": "48 h", "endpoint": "IC50", "result": "8.2 µM"}
{"SMILES": "Cc1cccc(-n2ncc(Br)c(Br)c2=O)c1", "assay": "resazurin", "setting": "96 h", "endpoint": "IC50", "result": "2.61 µM"}
{"SMILES": "C=C(c1ccc(C(=O)O)cc1)c1cc2c(cc1C)C(C)(C)CCC2(C)C", "assay": "MTT", "setting": "72 h", "endpoint": "EC50", "result": "76 µM"}
{"SMILES": "C#CCOc1cc(C(=O)Nc2cc(OCCN)c3ccccc3n2)nc(C(=O)Nc2cc(OCCN)c3ccccc3n2)c1", "assay": "ATP luminescence", "setting": "72 h", "endpoint": "IC50", "result": "4 µM"}
{"SMILES": "Cc1nc(Nc2ncc(C(=O)Nc3c(C)cccc3Cl)s2)cc(N2CCN(CCO)CC2)n1", "assay": "MTT", "setting": "72 h", "endpoint": "EC50", "result": "0.7 µM"}
{"SMILES": "N#Cc1cc2c(-c3ccccc3)n[nH]c2c(Nc2ccccc2)n1", "assay": "MTS", "setting": "48 h", "endpoint": "IC50", "result": "> 10 µM"}
{"SMILES": "CN(C)CCCOc1cc(NC(=O)c2cccc(C(=O)Nc3cc(OCCCN(C)C)c4ccccc4n3)n2)nc2ccccc12", "assay": "ATP luminescence", "setting": "72 h", "endpoint": "IC50", "result": "2.1 µM"}
